In the library only some 1.9% were active in any assay of this set; here they are far more common.
NPY-Y2 PAM-ag: NPY-Y2 potentiators or agonists, primary screen, cell-based; Neuropeptide Y receptor type 2 (Homo sapiens), P49146; cells expressing NPY-Y2, potentiator/agonist read-out; activation, % at 3.6 µM; 0.45% of 220,000 active; AID 1359, 2008; in the data active = activation above about 27%;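 note: cells stimulated with NPY near EC25 plus isoproterenol at EC100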
NPY1 pot ag: NPY-Y1 receptor potentiators or agonists, primary screen, cell-based; Neuropeptide Y receptor type 1 (Homo sapiens), P25929; NPY-Y1 expressing cells, potentiator/agonist activation; activation, % at 3.6 µM; 0.37% of 220,000 active; AID 1304, 2008; in the data active = activation above about 33%, passing the limit was not always enough;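 note: cells stimulated with NPY at EC10 then isoproterenol at EC100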
Target sequence (P25929 whole entry, looked up): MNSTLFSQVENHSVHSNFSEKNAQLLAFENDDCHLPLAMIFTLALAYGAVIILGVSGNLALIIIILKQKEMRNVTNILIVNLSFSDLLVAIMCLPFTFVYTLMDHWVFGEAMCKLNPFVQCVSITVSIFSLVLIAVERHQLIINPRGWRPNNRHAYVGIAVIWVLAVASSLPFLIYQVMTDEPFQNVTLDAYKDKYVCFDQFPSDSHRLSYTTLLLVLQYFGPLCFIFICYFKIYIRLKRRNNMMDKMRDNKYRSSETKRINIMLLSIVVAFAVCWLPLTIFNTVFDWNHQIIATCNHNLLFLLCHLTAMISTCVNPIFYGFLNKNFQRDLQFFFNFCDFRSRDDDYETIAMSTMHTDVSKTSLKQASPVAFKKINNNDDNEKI
NPY-Y2 antag: NPY-Y2 receptor antagonists, primary screen, cell-based. Neuropeptide Y receptor type 2 (Homo sapiens), P49146. NPY-Y2 expressing cells, antagonist mode. inhibition, % at 2.7 µM. 0.99% of 140,000 active. AID 793, 2007
NPY-Y1 antag: NPY-Y1 receptor antagonists, primary screen, cell-based. Neuropeptide Y receptor type 1 (Homo sapiens), P25929. HEK293-CNG Y1 cells, membrane potential fluorescence; NPY at EC95, then isoproterenol. inhibition, % at 3.6 µM. 1% of 200,000 active;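 active = inhibition above the campaign mean inhibition of all tested compounds plus 3 SD, cut at about 20% in these data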
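Material: HEK293 Y1/CNG channel cell line; also added: NPY (25 nM), isoproterenol (1 µM), Ro 20-1724 (25 µM); doses: one concentration, 3.6 µM, in 0.4% DMSO; schedule: compound incubation 1 h at room temperature, readout 45 min post-stimulation; technique: membrane potential fluorescence; measure: fluorescence ratio normalized to % inhibition between controls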
NPY1 antag conf: NPY-Y1 receptor antagonists, retest of hits, confirmation, HEK293-CNG cells, membrane potential fluorescence, triplicate; AID 1254, 2008; cAMP; NPY challenge against isoproterenol-raised cAMP; 21% of 1,200 active; shares compounds with NPY-Y1 antag; inhibition, % at 3.6 µM; in the data active = inhibition above about 20%
NPY2 antag ctr: NPY-Y2 receptor antagonists, selectivity check, confirmation, counter-screen for NPY-Y1 antagonist project, HEK293-CNG cells, membrane potential fluorescence, triplicate; shares compounds with NPY-Y1 antag; antagonism; cells given NPY, then isoproterenol; inhibition, % at 3.6 µM; 28% of 1,200 active; AID 1255, 2008
Numbers stand for hits; . = inactive; / = not tested or not shown; ! = not active in a repeat. Cut-off read from the data, not from the text of the source, unless noted: active = inhibition above about 17%; inactive = the rest.

SMILES | NPY-Y2 PAM-ag | NPY1 pot ag | NPY-Y2 antag | NPY-Y1 antag | NPY1 antag conf | NPY2 antag ctr
Cc1cc(C)n2c(SCC(=O)NC3CCCCC3)nnc2n1 | . | . | / | . | / | /
c1ccc(Cn2c3ccccc3c3nnc(SCCN4CCCCC4)nc32)cc1 | . | . | / | / | / | /
COc1cccc(CNC(=O)C(c2ccc(Cl)cc2)C(C)C)c1 (stereo not given) | . | . | . | 21 | . | .
Cc1ccc(NC(=S)N/N=C/c2ccc(OCCC(C)C)cc2)c(C)c1 | . | . | . | 21 | . | .
Cc1ccc(NC(=S)N(CCN(C)C)Cc2cc3cc(C)cc(C)c3[nH]c2=O)cc1 | . | . | . | 25 | . | .
COc1ccc(Br)cc1CNC(=O)CCc1nc(-c2ccc(C)cc2)no1 | . | . | . | 21 | . | .
Cc1ccc2cc(CN(CCN(C)C)C(=S)Nc3ccccc3)c(=O)[nH]c2c1C | . | . | / | . | / | /
Cc1ccc(S(=O)(=O)C2(C(=O)N3CCN(c4cc(C)ccc4C)CC3)CC2)cc1 | . | . | / | . | / | /
OC(CNCc1ccc(F)cc1)(c1ccccc1)c1ccc(F)cc1 (stereo not given) | . | . | . | . | / | /
C=C(C)CSc1nnc(-c2cccc(S(=O)(=O)N(C)C)c2)n1-c1cc(OC)ccc1OC | . | . | . | 26 | . | .
COc1ccccc1CNC(=O)c1c(N)n(CCCN2CCOCC2)c2nc3ccccc3nc12 | . | . | . | 23 | . | .
COC(=O)CSc1nc(N)c(C#N)c(-c2ccc(O)cc2)c1C#N | . | . | / | / | / | /
O=C(NC1CCCC1)C(c1ccc(F)cc1)N(Cc1ccc(F)cc1)C(=O)CCl (stereo not given) | . | . | . | . | / | /
COc1ccccc1NC(=O)CSc1nc2c(sc3ccccc32)c(=O)n1CCN(C)C | . | . | / | . | / | /
CCOc1ccc(-c2nc[nH]c2[N+](=O)[O-])cc1 | . | . | / | . | / | /
O=C(CN(Cc1cccs1)C(=O)CNS(=O)(=O)c1ccccc1)NC1CCCC1 | . | . | / | . | / | /
COc1ccc2c(c1)C(C)=CC(C)(C)N2C(=O)CSc1nnc(-c2ccc(C)cc2)o1 | . | . | . | 23 | . | .
Cc1ccc(C)c(Cn2nnc3c(=O)[nH]c(C(=O)NCC4CCCO4)nc32)c1 (stereo not given) | . | . | . | . | / | /
CC1CCCC(NC(=O)CSc2ccc(F)cc2)C1C (stereo not given) | . | . | / | 67 | . | .
Cc1cc(C(=O)OCC(=O)Nc2cc(S(=O)(=O)N(C)C)ccc2C)c(C)o1 | . | . | / | . | / | /
CCN(CC)CCNC(=S)NC(=O)c1cn(-c2ccccc2)nc1-c1ccc(OC)cc1 | . | . | / | 26 | . | 32
COC(=O)c1cc(Cl)c(NC(=O)C(C)C)cc1OC | . | . | / | . | / | /
CCN(CC)CCn1c(SCC(=O)Nc2ccc(F)cc2)nc2c(sc3ccccc32)c1=O | . | . | / | 35 | . | 29
C=CCOC(=O)/C(=C\C=C\c1ccccc1)NC(=O)c1ccccc1 | . | . | . | . | / | /
CN1\C(=C/C=C/C=C/C=[N+](C)C)C(C)(C)c2ccccc21 | . | . | / | 151 | 195 | 145
SMILES | NPY-Y2 PAM-ag | NPY1 pot ag | NPY-Y2 antag | NPY-Y1 antag | NPY1 antag conf | NPY2 antag ctr
N#Cc1nc(-c2ccc(F)cc2)oc1NCc1cccc2c1OCO2 | . | . | . | 22 | . | .
Cc1nc2c(C(=O)N3CCN(c4ccccn4)CC3)cnn2c(C)c1Cc1cccc(Cl)c1 | . | . | . | 31 | . | .
CCn1c(=O)cc(SCC(=O)N2CCN(c3ccccc3F)CC2)c2ccccc21 | . | . | . | 24 | . | .
Cc1ccc(COc2ccc(Br)cc2/C=N/O)cc1 | . | . | . | . | / | /
CCOc1ccc2nc(C)cc(Nc3cccc([N+](=O)[O-])c3)c2c1 | . | . | . | . | / | /
Cc1ccc(C(=O)NC(=S)Nc2ccc(CN3CCCCC3)cc2)c(C)c1 | . | . | / | 24 | . | 27
Cc1nc2c(C(=O)N3CCCC3)cnn2c(C)c1Cc1c(F)cccc1Cl | . | . | . | . | / | /
Fc1ccc2nc(C3CCCCN3Cc3nc(CC4CC4)no3)[nH]c2c1 (stereo not given) | . | . | / | 39 | . | .
Cc1ccccc1CCNC(=O)C1CCN(S(=O)(=O)c2ccc(-n3cnnn3)cc2)CC1 | . | . | . | . | / | /
CCOC(=O)COc1cc2oc(=O)cc(C)c2cc1[N+](=O)[O-] | . | . | / | . | / | /
COC(CN(C(=O)CCl)C(C(=O)NC1CCCCC1)c1ccc(C)cc1)OC (stereo not given) | . | . | . | . | / | /
Fc1ccc(Nc2c3c(nc4ccccc24)CCC3)cc1 | . | . | / | 23 | . | .
CN(C)CCSc1nc(-c2ccccc2)nc2c1CCC2 | . | . | . | 24 | . | 20
CCN(CC)S(=O)(=O)c1ccc(NC(=O)CSc2nnc(-c3cccc(OC)c3)n2C)cc1 | . | . | . | . | / | /
COc1ccc(CNCC(O)(c2ccc(F)cc2)c2ccc(F)cc2)cc1 | . | . | / | 32 | . | .
COc1ccc(C(=O)NC(=S)Nc2ccc(CN3CCCCC3)cc2)cc1Cl | . | . | / | 28 | . | 23
CCCCOc1ccc(CC(=O)NO)cc1 | . | . | . | 38 | . | .
CC(C)(C)c1nnc2cccc(Cl)n12 | . | . | / | . | / | /
CCOC(=O)c1c(CSc2cccs2)n(C)c2cc(Br)c(O)c(CN(C)C)c12 | . | . | / | 59 | 51 | 48
Cc1cc(NC(=O)/C=C/c2ccccc2)c(C(C)C)cc1O | . | . | / | 28 | 25 | 24
CCOC(=O)C1CCCN(C(=O)c2cccc(NC(=O)C(CC)CC)c2)C1 (stereo not given) | . | . | / | . | / | /
CN1C=CC=C/C1=C1\SC(=S)N(c2ccccc2)C1=O | . | . | . | . | / | /
Cc1cccc(C)c1NC(=O)C(=O)NCc1ccccn1 | . | . | . | . | / | /
CCc1[nH]nc2c1C(c1cccc(OC(=O)N3CCOCC3)c1)C(C#N)=C(N)O2 (stereo not given) | . | . | . | . | / | /
CSc1nc(N2CCN(c3ccccc3Cl)CC2)c2ccccc2n1 | . | . | / | 30 | 22 | 27
COc1nc(OC)nc(N2CCC(C(=O)Nc3cccc4ccccc34)CC2)n1 | . | . | . | 35 | . | .
CC1=CC(=O)N(c2ccn(C)n2)C1=O | . | . | / | / | / | /
CCc1ncc(C(=O)c2ccc(OC)cc2)n1C | . | . | . | 29 | . | .
COc1c(F)c(F)c(C(=O)O)c(Nc2ccc(C)cc2C)c1F | . | . | / | . | / | /
O=C(NCc1ccco1)C1CCN(S(=O)(=O)c2ccc(-n3cnnn3)cc2)CC1 | . | . | . | 21 | . | .

Screening results (PubChem BioAssay)
